Experimental data from ChEMBL document CHEMBL1122940, “Cyclic guanidines. 17. Novel (N-substituted amino)imidazo[2,1-b]quinazolin-2 ones: water-soluble platelet aggregation inhibitors” (J Med Chem, 1985).

What was measured:
Rattus norvegicus [1] = species on record: Rattus norvegicus; test: In vitro inhibition of blood platelet aggregation (ADP) in rats; format: functional
Rattus norvegicus [2] = species on record: Rattus norvegicus; test: In vitro inhibition of blood platelet aggregation (collagen) in rats; format: functional
Rattus norvegicus [3] = test: Ex vivo in vitro inhibition of blood platelet aggregation (ADP) in rats at oral dose 10 mg/kg 1 hour before the test; format: functional
Rattus norvegicus [4] = test: Ex vivo inhibition of blood platelet aggregation (collagen) in rats at oral dose 10 mg/kg 1 hour before the test; format: functional
Rattus norvegicus [5] = test: Ex vivo in vitro inhibition of blood platelet aggregation (ADP) in rats at oral dose 10 mg/kg 1 hour before the tes; format: functional
Rattus norvegicus [6] = test: Inhibition of blood platelet aggregation in rats (ADP) after intravenous infusion at dose 10 mg/kg after 10 min; format: functional
In short: (§1)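 Compounds were dissolved in physiological saline and infused continuously through the femoral vein into fed rats under pentobarbital anesthesia, at 1 mg/kg over 15 min or 10 mg/kg over 10 min. Citrated cardiac blood was drawn 15 or 10 min later, and aggregation was measured as in the in vitro test. Collagen was read as ΔA/min and ADP as ΔA. Values are mean ± SD of five animals, as percent inhibition versus control.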

Rattus norvegicus [7] = test: Inhibition of blood platelet aggregation in rats (collagen) after intravenous infusion at dose 10 mg/kg after 10 min; format: functional; in short: as §1
Rattus norvegicus [8] = test: Change in heart rate 1 hour after oral administration at dose 50 mg/kg; format: functional
Rattus norvegicus [9] = test: Change in heart rate 2 hours after oral administration at dose 50 mg/kg; format: functional
Rattus norvegicus [10] = test: Decrease in systolic BP 7 hours after oral administration at dose 50 mg/kg; format: functional
Rattus norvegicus [11] = test: Decrease in systolic BP 1 hour after oral administration at dose 50 mg/kg; format: functional
Rattus norvegicus [12] = test: Decrease in systolic BP 2 hours after oral administration at dose 50 mg/kg; format: functional
Rattus norvegicus [13] = test: Decrease in systolic BP 3 hours after oral administration at dose 50 mg/kg; format: functional
Rattus norvegicus [14] = test: Decrease in systolic BP 5 hours after oral administration at dose 50 mg/kg; format: functional
Rattus norvegicus [15] = test: Change in heart rate 3 hours after oral administration at dose 50 mg/kg; format: functional
Rattus norvegicus [16] = test: Change in heart rate 5 hours after oral administration at dose 50 mg/kg; format: functional
Rattus norvegicus [17] = test: Change in heart rate 7 hours after oral administration at dose 50 mg/kg; format: functional
Rattus norvegicus [18] = test: Inhibition of blood platelet aggregation in rats (ADP) after intravenous infusion at dose 1 mg/kg after 15 min; format: functional; in short: as §1
Rattus norvegicus [19] = test: Inhibition of blood platelet aggregation in rats (collagen) after intravenous infusion at dose 1 mg/kg after 15 min; format: functional; in short: as §1
Rattus norvegicus [20] = test: Duration of inhibition of blood platelet aggregation in rats (ADP) 3 hours after oral administration at dose 10 mg/kg; format: functional
In short: (§2)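 Rats got a single oral dose of 10 mg/kg, and controls got vehicle alone. Blood was collected 3 h later and aggregation was run ex vivo. Collagen-induced aggregation was read as ΔA/min and ADP-induced aggregation as ΔA. Values are mean ± SD of five animals, with percent inhibition versus vehicle control.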

Rattus norvegicus [21] = test: Duration of inhibition of blood platelet aggregation in rats (collagen) 3 hr after oral administration at dose 10 mg/kg; format: functional; in short: as §2
Rattus norvegicus [22] = test: Ex vivo in vitro inhibition of blood platelet aggregation (ADP) in rats at oral dose 10 mg/kg 1 hour before the test; Platelet aggregation could not be measured optically because this compound causes hemolysis; format: functional, organism-based; parameters: dose 10 mg/kg
Rattus norvegicus [23] = test: Ex vivo inhibition of blood platelet aggregation (collagen) in rats at oral dose 10 mg/kg 1 hour before the test; Platelet aggregation could not be measured optically because this compound causes hemolysis; format: functional, organism-based; parameters: dose 10 mg/kg
Rattus norvegicus [24] = test: Duration of inhibition of blood platelet aggregation in rats (collagen) 3 hours after oral administration at dose 10 mg/kg; format: functional; in short: as §2

Cc1cc2c(cc1N1CCCCC1)NC1=NC(=O)CN1C2
EC50 (Rattus norvegicus [1]): 220000 nM

O=C1CN2Cc3c(ccc(N4CCCC4)c3Cl)NC2=N1
EC50 (Rattus norvegicus [1]): 3000 nM
EC50 (Rattus norvegicus [2]): 2700 nM

O=C1CN2Cc3c(sc4c3CCCC4)N=C2N1
EC50 (Rattus norvegicus [2]): 100 nM
platelet aggregation (Rattus norvegicus [3]): 0.112 ΔA
platelet aggregation rate (Rattus norvegicus [4]): 0.073 ΔA/min

O=C1CN2Cc3c(cccc3N3CCCCC3)NC2=N1
EC50 (Rattus norvegicus [1]): 22500 nM
EC50 (Rattus norvegicus [2]): 20000 nM

CC1CCCCN1c1ccc2c(c1)CN1CC(=O)NC1=N2 (stereo not drawn)
EC50 (Rattus norvegicus [1]): 2000 nM
EC50 (Rattus norvegicus [2]): 1700 nM
platelet aggregation (Rattus norvegicus [5]): 0.19 ΔA
platelet aggregation rate (Rattus norvegicus [4]): 0.145 ΔA/min

O=C1CN2Cc3cc(N4CCOCC4)ccc3N=C2N1
EC50 (Rattus norvegicus [1]): 5000 nM
EC50 (Rattus norvegicus [2]): 2000 nM
platelet aggregation (Rattus norvegicus [6]): 0.202 ΔA
platelet aggregation rate (Rattus norvegicus [7]): 0.09 ΔA/min
platelet aggregation (Rattus norvegicus [3]): 0.201 ΔA
platelet aggregation rate (Rattus norvegicus [4]): 0.154 ΔA/min

O=C1CN2Cc3ccc(N4CCCCC4)cc3N=C2N1
EC50 (Rattus norvegicus [1]): 46000 nM
EC50 (Rattus norvegicus [2]): 8000 nM

CN1CCN(c2ccc3c(c2Cl)CN2CC(=O)NC2=N3)CC1
EC50 (Rattus norvegicus [1]): 8000 nM
EC50 (Rattus norvegicus [2]): 3000 nM
platelet aggregation (Rattus norvegicus [3]): 0.189 ΔA
platelet aggregation rate (Rattus norvegicus [4]): 0.149 ΔA/min

CC1CCCCN1c1ccc2c(c1Cl)CN1CC(=O)NC1=N2 (stereo not drawn)
EC50 (Rattus norvegicus [1]): 4000 nM
EC50 (Rattus norvegicus [2]): 1400 nM

O=C1CN2Cc3cc(N4CCCCC4)ccc3N=C2N1
Change in heart rate (Rattus norvegicus [8]): 27%
Change in heart rate (Rattus norvegicus [9]): 32%
Change in BP (Rattus norvegicus [10]): 9 mmHg
Change in BP (Rattus norvegicus [11]): 18 mmHg
Change in BP (Rattus norvegicus [12]): 12 mmHg
Change in BP (Rattus norvegicus [13]): 12 mmHg
Change in BP (Rattus norvegicus [14]): 12 mmHg
Change in heart rate (Rattus norvegicus [15]): 27%
Change in heart rate (Rattus norvegicus [16]): 25%
Change in heart rate (Rattus norvegicus [17]): 17%
EC50 (Rattus norvegicus [1]): 3800 nM
EC50 (Rattus norvegicus [2]): 330 nM
platelet aggregation (Rattus norvegicus [18]): 0.116 ΔA
platelet aggregation rate (Rattus norvegicus [19]): 0 ΔA/min
platelet aggregation (Rattus norvegicus [20]): 0.158 ΔA
platelet aggregation rate (Rattus norvegicus [21]): 0.118 ΔA/min
platelet aggregation (Rattus norvegicus [3]): 0.121 ΔA
platelet aggregation rate (Rattus norvegicus [4]): 0.068 ΔA/min

Cc1cc2c(cc1N1CCCCC1)CN1CC(=O)NC1=N2
EC50 (Rattus norvegicus [1]): 5400 nM
EC50 (Rattus norvegicus [2]): 580 nM
Inhibition (Rattus norvegicus [22]): Platelet aggregation could not be measured optically because this compound causes hemolysis
Inhibition (Rattus norvegicus [23]): Platelet aggregation could not be measured optically because this compound causes hemolysis

O=C1CN2Cc3cc(N4CCCC4)ccc3N=C2N1
EC50 (Rattus norvegicus [1]): 2600 nM
EC50 (Rattus norvegicus [2]): 1900 nM

CC1CCN(c2ccc3c(c2)CN2CC(=O)NC2=N3)CC1
EC50 (Rattus norvegicus [1]): 2800 nM
EC50 (Rattus norvegicus [2]): 18000 nM
platelet aggregation (Rattus norvegicus [3]): 0.188 ΔA
platelet aggregation rate (Rattus norvegicus [4]): 0.122 ΔA/min

CN(C)c1cc(Cl)c2c(c1)NC1=NC(=O)CN1C2
EC50 (Rattus norvegicus [1]): 290000 nM

CN(C)c1cccc2c1CN1CC(=O)NC1=N2
EC50 (Rattus norvegicus [1]): 2700 nM
EC50 (Rattus norvegicus [2]): 1500 nM

O=C1CN2Cc3c(ccc(N4CCCCC4)c3Cl)NC2=N1
EC50 (Rattus norvegicus [1]): 7900 nM
EC50 (Rattus norvegicus [2]): 1200 nM

O=C1CN2Cc3cc(N4CCCCC4)c(Cl)cc3N=C2N1
EC50 (Rattus norvegicus [1]): 400 nM
EC50 (Rattus norvegicus [2]): 460 nM
platelet aggregation (Rattus norvegicus [20]): 0.189 ΔA
platelet aggregation rate (Rattus norvegicus [21]): 0.18 ΔA/min
platelet aggregation (Rattus norvegicus [3]): 0.137 ΔA
platelet aggregation rate (Rattus norvegicus [4]): 0.039 ΔA/min

CN(C)c1ccc2c(c1)CN1CC(=O)NC1=N2
EC50 (Rattus norvegicus [1]): 5400 nM
EC50 (Rattus norvegicus [2]): 1400 nM
platelet aggregation (Rattus norvegicus [18]): 0.142 ΔA
platelet aggregation rate (Rattus norvegicus [19]): 0.058 ΔA/min
platelet aggregation (Rattus norvegicus [20]): 0.16 ΔA
platelet aggregation rate (Rattus norvegicus [21]): 0.154 ΔA/min
platelet aggregation (Rattus norvegicus [3]): 0.193 ΔA
platelet aggregation rate (Rattus norvegicus [4]): 0.071 ΔA/min

O=C1CN2Cc3cc(N4CCOCC4)c(Cl)cc3N=C2N1
EC50 (Rattus norvegicus [1]): 360 nM
EC50 (Rattus norvegicus [2]): 100 nM
platelet aggregation (Rattus norvegicus [3]): 0.122 ΔA
platelet aggregation rate (Rattus norvegicus [4]): 0.055 ΔA/min

O=C1CN2Cc3c(ccc(Cl)c3Cl)N=C2N1 [ANAGRELIDE]
platelet aggregation (Rattus norvegicus [5]): 0.248 ΔA
platelet aggregation rate (Rattus norvegicus [4]): 0.067 ΔA/min

CN(Cc1ccccc1)c1ccc2c(c1)CN1CC(=O)NC1=N2
EC50 (Rattus norvegicus [1]): 26000 nM

CNc1ccc2c(c1)CN1CC(=O)NC1=N2
EC50 (Rattus norvegicus [1]): 24000 nM

CC1CCN(c2ccc3c(c2Cl)CN2CC(=O)NC2=N3)CC1
EC50 (Rattus norvegicus [1]): 4000 nM
EC50 (Rattus norvegicus [2]): 2300 nM

CCN(CC)c1ccc2c(c1Cl)CN1CC(=O)NC1=N2
EC50 (Rattus norvegicus [1]): 5600 nM
EC50 (Rattus norvegicus [2]): 1300 nM
platelet aggregation (Rattus norvegicus [3]): 0.201 ΔA
platelet aggregation rate (Rattus norvegicus [4]): 0.041 ΔA/min

Nc1ccc2c(c1)CN1CC(=O)NC1=N2
EC50 (Rattus norvegicus [1]): 170000 nM
EC50 (Rattus norvegicus [2]): 16000 nM

CN(C)c1cc2c(cc1Cl)NC1=NC(=O)CN1C2
Change in heart rate (Rattus norvegicus [8]): 42%
Change in heart rate (Rattus norvegicus [9]): 50%
Change in BP (Rattus norvegicus [10]): 23 mmHg
Change in BP (Rattus norvegicus [11]): 30 mmHg
Change in BP (Rattus norvegicus [12]): 27 mmHg
Change in BP (Rattus norvegicus [13]): 26 mmHg
Change in BP (Rattus norvegicus [14]): 28 mmHg
Change in heart rate (Rattus norvegicus [15]): 47%
Change in heart rate (Rattus norvegicus [16]): 46%
Change in heart rate (Rattus norvegicus [17]): 41%
EC50 (Rattus norvegicus [1]): 1100 nM
EC50 (Rattus norvegicus [2]): 440 nM
platelet aggregation (Rattus norvegicus [20]): 0.171 ΔA
platelet aggregation (Rattus norvegicus [3]): 0.15 ΔA
platelet aggregation rate (Rattus norvegicus [4]): 0.082 ΔA/min
platelet aggregation rate (Rattus norvegicus [24]): 0.136 ΔA/min

CN(C)c1ccc2c(c1Cl)CN1CC(=O)NC1=N2
Change in heart rate (Rattus norvegicus [8]): 46%
Change in heart rate (Rattus norvegicus [9]): 46%
Change in BP (Rattus norvegicus [10]): 34 mmHg
Change in BP (Rattus norvegicus [11]): 45 mmHg
Change in BP (Rattus norvegicus [12]): 43 mmHg
Change in BP (Rattus norvegicus [13]): 35 mmHg
Change in BP (Rattus norvegicus [14]): 36 mmHg
Change in heart rate (Rattus norvegicus [15]): 43%
Change in heart rate (Rattus norvegicus [16]): 41%
Change in heart rate (Rattus norvegicus [17]): 38%
EC50 (Rattus norvegicus [1]): 7000 nM
EC50 (Rattus norvegicus [2]): 1200 nM
platelet aggregation (Rattus norvegicus [6]): 0.208 ΔA
platelet aggregation rate (Rattus norvegicus [7]): 0 ΔA/min
platelet aggregation (Rattus norvegicus [3]): 0.098 ΔA
platelet aggregation rate (Rattus norvegicus [4]): 0.019 ΔA/min

O=C1CN2Cc3ccc(N4CCOCC4)cc3N=C2N1
EC50 (Rattus norvegicus [1]): 96000 nM

O=C1CN2Cc3c(Cl)cc(N4CCCCC4)cc3N=C2N1
EC50 (Rattus norvegicus [1]): 350000 nM
